# High-throughput results deposited in PubChem BioAssay by several laboratories.
# In the library only some 4% were active in any assay of this set; here they are far more common.
# Arr AP2 block – inhibitors of human beta-arrestin and AP2 interaction; FITC-arrestin peptide / GST-AP2 beads, flow cytometry; AP2 beta2 appendage carries R879A mutation; inhibition, % at 10 µM; 340,000 compounds, 0.31% hits; AID 504490;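 active = inhibition above a set limit, near 3 SD of compounds lacking own fluorescence, cut at about 54% in these data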
#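 test system = AP2 appendage R879A on GSH beads | buffer or medium = PBS plus Tween 20 (0.05%) and BSA (0.1%) | incubation = 12 min plus 1 h, RT | detection = bead flow cytometry, FITC channel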
# iPSC survival up – hiPSC single-cell survival enhancement. 360,000 compounds, 0.044% hits. AID 602274. ATPlite luminescence; 100% = ROCK inhibitor wells, 0% = DMSO. survival enhancement, % at 20 µM; in the data active = survival enhancement above about 18%;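 note: cells exposed to compounds for 16 hours before the ATP read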
# H9c2 protect – modulators protecting cardiomyocytes from myocardial damage; AID 588492; 360,000 compounds, 0.63% hits; H9c2 cardiomyocytes, H2O2 injury protection, ATPLite, 2 h; protection from H2O2 cell death, % at 20 µM;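 active = compounds giving at least 50% protection of heart cells from peroxide-induced death in the single-dose screen, raw or plate-pattern-corrected value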
# GRIN3A LBD mod – modulates the human NR3A ligand-binding domain; 340,000 compounds, 2.5% hits; NR3A LBD differential scanning fluorimetry, Tm shift; 0% = protein alone, 100% = glycine-bound protein; Tm shift relative to glycine control, % at 25 µM;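 active = melting temperature shift of at least 10% of the positive control shift, at one fixed dose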
# SENP1 inh – inhibitors of human SENP1 SUMO protease catalytic domain; inhibition, % at 10 µM; recombinant SENP1 catalytic domain, CyPet-SUMO1-YPet FRET cleavage; Q9P0U3; 360,000 compounds, 0.21% hits;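 active = inhibition at least 30% at 10 µM, raw YFP signal under a set limit, fluorescence ratio 0.5 to 1.5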
# Target sequence (Q9P0U3 419-644 limits assumed): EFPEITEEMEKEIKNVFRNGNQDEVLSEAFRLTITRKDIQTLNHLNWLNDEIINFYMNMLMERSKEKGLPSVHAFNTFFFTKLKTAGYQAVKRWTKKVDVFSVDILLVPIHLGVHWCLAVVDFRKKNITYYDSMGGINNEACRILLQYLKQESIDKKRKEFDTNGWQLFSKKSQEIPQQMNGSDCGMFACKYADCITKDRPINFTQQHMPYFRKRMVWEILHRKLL
#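 Assay system: hSENP1 catalytic domain, recombinant. Amount: SENP1 enzyme, 20 pM final. Schedule: 50 min reaction, RT, dark. Technique: FRET, CFP and YFP emission. Control set: no-enzyme wells low, DMSO-plus-enzyme wells high control.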
# FAS TE block – FAS thioesterase (human) inhibition | 360,000 compounds, 0.67% hits | inhibition, % at 15 µM | recombinant FAS-TE, OMFH fluorogenic substrate, fluorescence endpoint | P49327;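 active = compounds whose normalised, plate-corrected inhibition of enzyme fluorescence in the single-dose primary screen is 50% or more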
# A number is an active result; i = inactive; nt = no result given; ! = repeats disagree.
SMILES,Arr AP2 block,iPSC survival up,H9c2 protect,GRIN3A LBD mod,SENP1 inh,FAS TE block
Cc1ccc2nc(/C(C#N)=C/c3ccc(-c4cccc([N+](=O)[O-])c4)o3)[nH]c2c1,i,i,i,13,i,i
COC(=O)[C@@]12C[C@@H](CC(=O)NCCCCc3ccccc3)C(=O)N(Cc3ccc4c(c3)OCO4)C1=CCC(C)(C)C2,nt,nt,nt,nt,i,nt
CCOc1ccc(/C=N/NC(=O)c2nnn(-c3nonc3N)c2-c2cccs2)cc1,i,i,i,13,i,i
O=C(c1cnn2c(C(F)F)cc(-c3ccccc3)nc12)N1CCc2ccccc21,i,i,i,i,i,i
CC1(Cc2ccc(C(F)(F)F)nc2)C(=O)Nc2cc(-c3ccccc3Cl)ccc21 (configuration not stated),nt,i,i,nt,i,i
CC1(C)Cc2c(cnn2-c2ccccc2)C(NC(=O)CCc2ccc(=O)[nH]n2)C1 (configuration not stated),i,i,i,13,i,i
CCC(C)c1ccccc1NC(=O)COC(=O)c1ccc2[nH]c3c(c2c1)CCCC3 (configuration not stated),i,i,i,i,i,i
COc1ccc(-c2cc3ccccc3[nH]2)cc1,i,i,i,14,i,i
c1ccc2c(c1)[nH]c1ccccc12,i,i,i,i,i,i
Clc1cccc(Nc2ncnc3c2cnn3-c2ccccc2)c1,i,i,i,i,i,i
C=CCOc1ccc(Br)cc1/C=C1/SC(=Nc2ccc(C(=O)O)cc2)NC1=O,i,i,i,i,i,i
Cc1cc(=O)nc2c3ccccc3n(CC(=O)NC(C)c3ccc4c(c3)OCCO4)n12 (configuration not stated),i,i,i,13,i,i
O=c1c2cccc3c2c(nn1CN1CCOCC1)-c1ccccc1-3,i,i,75,i,i,i
CC(C)(C)C(=O)Nc1ccc(C(=O)N/N=C/c2ccccc2OC(=O)c2ccccc2)cc1,i,i,52,i,i,i
Cc1nnc(SCC(=O)Nc2ccc(-c3nc4ccccc4s3)cc2)s1,i,i,i,30,i,i
O=C(CSc1ccc(-c2ccc(Cl)cc2)nn1)N1CCCc2ccccc21,i,i,i,i,i,i
COC(=O)c1[nH]c2c(c1C)C(=O)CC(c1cc(OC)ccc1OC)C2 (configuration not stated),i,i,57,i,i,i
O=C(NCc1cccnc1)c1cc(C2CCCN(S(=O)(=O)c3cccc4cccnc34)C2)on1 (configuration not stated),nt,i,i,nt,i,i
O=C(COC(=O)c1cccc(S(=O)(=O)N2CCOCC2)c1)NC1CCCCC1,nt,i,i,nt,i,i
COc1cccc(-c2cnc3c(NC=O)cc(-c4cccc(C(=O)N(C)C)c4)cn23)c1,nt,i,58.0,nt,i,i
CCc1nc2ccc(C(=O)NC3CCN(Cc4ccccc4)CC3)cn2c1N(C)Cc1ccc(N(C)C)cc1,nt,i,i,nt,i,i
COc1ccc(-c2cccc(NC(=O)c3ccco3)c2)nn1,i,i,i,42.7,i,i
CCCCC1(c2ccc(F)cc2)NC(=O)N(CC(=O)Nc2ccc(N3CCOCC3)cc2)C1=O (configuration not stated),i,i,i,12,i,i
COc1cc(-c2cc(NC=O)c3ncc(-c4ccc(C(C)=O)cc4)n3c2)ccc1O,nt,i,83.0,nt,i,i
O=C(Nc1ccccc1)c1cc(C2CCCCN2C(=O)c2cccs2)on1 (configuration not stated),nt,i,i,nt,i,i
SMILES,Arr AP2 block,iPSC survival up,H9c2 protect,GRIN3A LBD mod,SENP1 inh,FAS TE block
CCCCOC(=O)Oc1ccc2c(=O)c(Oc3cc(C)cc(C)c3)coc2c1,i,i,i,i,i,i
CCOC(=O)C1(C)CCCN(C(=O)c2cccc(C(F)(F)F)c2)C1 (configuration not stated),nt,i,i,nt,i,i
COc1cccc(C(=O)/C=C/Nc2ccc(S(=O)(=O)Nc3nc(C)cc(C)n3)cc2)c1,i,i,i,i,i,i
Cc1ccc(NC(=O)C(C)OC(=O)c2ccc(NS(=O)(=O)c3ccc(F)c(F)c3)cc2)cc1 (configuration not stated),i,i,i,28,i,i
CCOc1ccccc1NC(=S)N1CCN(c2ccc(O)cc2)CC1,i,i,i,i,i,i
Oc1ccc(-c2csc(Nc3ccccn3)n2)cc1,i,i,i,31,i,i
COc1ccc(C2=NOC(C(=O)N3CCN(C(=O)c4ccco4)CC3)C2)cc1OC (configuration not stated),i,i,i,39,i,i
CCc1cccc2c(C(=O)COC(=O)c3ccc(O)cc3)c[nH]c12,i,i,i,15,i,i
CCSc1nsc(NC(=O)Nc2ccccc2F)n1,i,i,i,i,i,i
CN1CCC(=NNC(=O)CN(c2ccccc2)S(=O)(=O)c2ccccc2)CC1,i,i,i,10,i,i
Fc1ccc(Nc2ccnc(Nc3ccc(F)cc3)n2)cc1,i,i,i,55.4,i,i
CCOC(=O)c1cnc(-n2nc(C)cc2C)nc1NCCO,i,i,i,i,i,i
COc1cccc(-c2cnc3c(NC=O)cc(-c4ccc(O)c(OC)c4)cn23)c1,nt,i,85.3,nt,i,i
Cc1ccc(N=c2ssnc2Cl)cc1,i,i,i,22,i,i
CCCN1CCC(C)(C(=O)Nc2cccc(OC(C)C)c2)C1 (configuration not stated),nt,i,i,nt,i,i
O=C(COC(=O)c1ccccc1C(=O)c1ccc(Cl)c([N+](=O)[O-])c1)NC1CC1,i,36,i,i,i,i
CCCC1(c2ccccc2)NC(=O)N(CC(=O)Nc2ccc(N3CCOCC3)cc2)C1=O (configuration not stated),i,i,i,i,i,i
Nc1c(C(=O)N/N=C/c2cccnc2)oc2nc(-c3ccccc3)cc(-c3ccco3)c12,i,i,68,i,i,i
Cc1ccccc1COC(=O)c1cc([N+](=O)[O-])ccc1N1CCOCC1,i,i,i,i,i,i
CCNc1nc(SCC(=O)Nc2ccccc2)nc(N2CCOCC2)n1,i,i,i,i,i,i
COc1ccccc1Cc1c(-c2cccc(Br)c2)nc2c(C)cc(Br)cn12,nt,i,i,nt,i,i
Cc1ccc(S(=O)(=O)N2CC3(O)CN(C(=O)OC(C)C)N(C(=O)OC(C)C)CC3(OC(=O)NCc3ccccc3)C2)cc1 (configuration not stated),nt,i,i,nt,i,i
CCc1nc2ccc(C(=O)Nc3cccc(NS(C)(=O)=O)c3)cn2c1N(CCC(C)C)CCN(C)C,nt,i,i,nt,i,i
CCc1nc2c(OCCc3cccc(OC)c3)cccn2c1N(C=O)Cc1ccccc1,nt,i,i,nt,i,i
CC(C(=O)N1CCCC1)N(c1ccc(Cl)cc1)S(C)(=O)=O (configuration not stated),nt,i,i,nt,i,i
Cn1ncc(N=Cc2ccc([N+](=O)[O-])cc2)c1C(=O)Nc1ccccc1,i,i,i,14,i,i
O=C(CSc1nccc(-c2cccs2)n1)Nc1ccc(Cl)cc1,i,i,i,25.6,i,i
